Measurements as given in PMC11439047 (Nature Communications, 2024).
Where a chain is given by its changes, count along the chain named.

What was measured:
[1] = molecular target: T1, P2X1 receptor R139P (Homo sapiens, UniProt P51575, R139P); experiment: Saturation radioligand binding with [3H]-α,β-methylene ATP
T1 sequence (P51575 1-399 R139P): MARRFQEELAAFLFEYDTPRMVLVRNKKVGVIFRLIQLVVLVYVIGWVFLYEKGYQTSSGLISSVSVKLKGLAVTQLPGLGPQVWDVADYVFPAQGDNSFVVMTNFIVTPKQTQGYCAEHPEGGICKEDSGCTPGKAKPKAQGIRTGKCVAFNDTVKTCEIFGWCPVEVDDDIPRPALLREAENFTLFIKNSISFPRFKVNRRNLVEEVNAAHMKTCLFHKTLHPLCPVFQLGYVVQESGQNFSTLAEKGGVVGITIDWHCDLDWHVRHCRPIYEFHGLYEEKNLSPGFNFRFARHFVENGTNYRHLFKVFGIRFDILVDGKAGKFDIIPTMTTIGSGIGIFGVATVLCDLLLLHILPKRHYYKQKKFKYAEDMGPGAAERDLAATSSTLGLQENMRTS
Method in brief: (§1)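 Whole HEK293 Flp-In T-REx cells stably expressing receptor, tetracycline-induced (150 ng/ml, 2 days), 15,000 cells/well, washed in HEPES binding buffer pH 7.4 with Ca2+/Mg2+. Increasing [3H]-α,β-methylene ATP added, 3 h room temperature with gentle agitation; non-specific binding with 10 μM ATP. Ice-cold 0.9% NaCl washes, scintillation counting (CCPM). Specific binding fitted one-site; values above 300 nM termed not defined.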

[2] = molecular target: T2, P2X1 receptor M214A (Homo sapiens, UniProt P51575, M214A); experiment: Calcium ion influx assay; format: cell-based
T2 sequence (P51575 1-399 M214A): T1 sequence (P51575 1-399 R139P) with P139R, M214A

[3] = molecular target: T3, P2X1 receptor E122A (Homo sapiens, UniProt P51575, E122A); experiment: Calcium ion influx assay; format: cell-based
T3 sequence (P51575 1-399 E122A): T1 sequence (P51575 1-399 R139P) with E122A, P139R
Method in brief: (§2)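 Tetracycline-induced (150 ng/mL, 2 days) stable HEK293 Flp-In T-REx cells at 15,000 cells/well, loaded with Fluo-8 for 1 h at 37 °C in probenecid-containing HEPES buffer, pH 7.4. Then 30 min buffer incubation, 20 s baseline, agonist addition and 2 min reading (ex 485/em 525 nm). Max-minus-min fluorescence normalised to 10 µM ionomycin, rescaled 0–100. Constrained four-parameter fit; EC50 per experiment; four independent experiments, triplicate.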

[4] = molecular target: T3, P2X1 receptor E122A; experiment: Saturation radioligand binding with [3H]-α,β-methylene ATP
[5] = molecular target: T4, P2X1 receptor D170A (Homo sapiens, UniProt P51575, D170A); experiment: Calcium ion influx assay; format: cell-based
T4 sequence (P51575 1-399 D170A): T1 sequence (P51575 1-399 R139P) with P139R, D170A
Method in brief: as §2

[6] = molecular target: T5, P2X1 receptor F188L (Homo sapiens, UniProt P51575, F188L); experiment: Saturation radioligand binding with [3H]-α,β-methylene ATP
T5 sequence (P51575 1-399 F188L): T1 sequence (P51575 1-399 R139P) with P139R, F188L
Method in brief: as §1

Nc1ncnc2c1ncn2[C@@H]1O[C@H](COP(=O)(O)CP(=O)(O)OP(=O)(O)O)[C@@H](O)[C@H]1O [α,β-methylene ATP]
binding affinity compared to WT-P2X1 [1]: reduced | fold decrease in potency compared to WT-P2X1 [2]: 7 fold | desensitisation rate compared to WT-P2X1 ([2]; maximal α,β-methylene ATP): significantly slowed the desensitisation rate | fold decrease in potency compared to WT-P2X1 [3]: 18.5 fold | binding affinity compared to WT-P2X1 [4]: beyond the threshold that could be accurately measured | fold decrease in potency compared to WT-P2X1 [5]: 58 fold | binding affinity compared to WT-P2X1 [6]: similar
